Active and inactive are the calls of the source. The calls are words filed in the database; no cut-off is given here.
Key:
Rattus norvegicus [1] = experiment: Hepatotoxicity in Triton-X-100-induced hyperlipidemia Wistar albino rat model assessed as SGPT level in serum at 250 mg/kg, po qd for 7 days; assay type: toxicity, organism-based; design: dose 250 mg/kg, route oral; details: in vivo, 168 h
Method in brief: (§1)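 Serum from Triton-X-100 hyperlipidemic male Wistar rats, dosed orally daily for 7 days in 5% CMC. Blood taken retro-orbitally under ether. Assays: alanine transferase and aspartate transferase reported in IU, alkaline phosphatase in KA units. Normal ranges are given alongside.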

Rattus norvegicus [2] = experiment: Ratio of LDL level in serum to HDL level in serum in Triton-X-100-induced hyperlipidemia Wistar albino rat model at 250 mg/kg, po qd for 7 days; assay type: functional
Method in brief: (§2)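 Triton-X-100 hyperlipidemic male Wistar rats, n = 6 per group, dosed orally for 7 days in 5% CMC. Serum lipids were measured and risk ratios calculated per NCEP (2002): total cholesterol:HDL (atherogenic index) and LDL:HDL.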

Rattus norvegicus [3] = experiment: Ratio of total cholesterol level in serum to HDL level in serum in Triton-X-100-induced hyperlipidemia Wistar albino rat model at 250 mg/kg, po qd for 7 days; assay type: functional; method in brief: as §2
Rattus norvegicus [4] = experiment: Antihyperlipidemic activity in Triton-X-100-induced hyperlipidemia Wistar albino rat model assessed as reduction of LDL level in serum at 250 mg/kg, po qd for 7 days; assay type: functional
Method in brief: (§3)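 Male Wistar albino rats (200–250 g), fasted 18 h, then given a single i.p. injection of Triton-X-100 (100 mg/kg) in saline. Starting 72 h later, dosed orally once daily for 7 days with suspension in 5% CMC; six per group. Retro-orbital blood taken under ether; serum separated at 2500 × g, 15 min, 4 °C, and lipids assayed. Mean ± SEM, n = 6.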

Rattus norvegicus [5] = experiment: Hepatotoxicity in Triton-X-100-induced hyperlipidemia Wistar albino rat model assessed as SGOT level in serum at 250 mg/kg, po qd for 7 days; assay type: toxicity, organism-based; design: dose 250 mg/kg, route oral; details: in vivo, 168 h; method in brief: as §1
Rattus norvegicus [6] = experiment: Antihyperlipidemic activity in Triton-X-100-induced hyperlipidemia Wistar albino rat model assessed as reduction of total cholesterol level in serum at 250 mg/kg, po qd for 7 days; assay type: functional; method in brief: as §3
Rattus norvegicus [7] = experiment: Protective activity against Triton-X-100-induced hepatotoxicity in Wistar albino rat assessed as mild cytoplasmic fatty infiltration and mild to moderate granular degeneration in liver at 250 mg/kg, po qd for 7 days; assay type: functional, organism-based; design: dose 250 mg/kg
Rattus norvegicus [8] = experiment: Antihyperlipidemic activity in Triton-X-100-induced hyperlipidemia Wistar albino rat model assessed as reduction of triglyceride level in serum at 250 mg/kg, po qd for 7 days; assay type: functional; method in brief: as §3
Rattus norvegicus [9] = experiment: Hepatotoxicity in Triton-X-100-induced hyperlipidemia Wistar albino rat model assessed as alkaline phosphatase level in serum at 250 mg/kg, po qd for 7 days; assay type: toxicity, organism-based; design: dose 250 mg/kg, route oral; details: in vivo, 168 h; method in brief: as §1
Rattus norvegicus [10] = experiment: Antihyperlipidemic activity in Triton-X-100-induced hyperlipidemia Wistar albino rat model assessed as reduction of VLDL level in serum at 250 mg/kg, po qd for 7 days; assay type: functional; method in brief: as §3
Rattus norvegicus [11] = experiment: Antihyperlipidemic activity in Triton-X-100-induced hyperlipidemia Wistar albino rat model assessed as increase of HDL level in serum at 250 mg/kg, po qd for 7 days; assay type: functional; method in brief: as §3
Rattus norvegicus [12] = experiment: Protective activity against Triton-X-100-induced hepatotoxicity in Wistar albino rat assessed as mild cytoplasmic fatty infiltration and mild granular degeneration in liver at 250 mg/kg, po qd for 7 days; assay type: functional, organism-based; design: dose 250 mg/kg

Structure (SMILES) | Activity (Rattus norvegicus [1]) [IU] | Ratio (Rattus norvegicus [2]) | Ratio (Rattus norvegicus [3]) | Activity (Rattus norvegicus [4]) [mg/dL] | Activity (Rattus norvegicus [5]) [IU] | Activity (Rattus norvegicus [6]) [mg/dL] | Activity (Rattus norvegicus [7]) | Activity (Rattus norvegicus [8]) [mg/dL] | Activity (Rattus norvegicus [9]) [KA] | Activity (Rattus norvegicus [10]) [mg/dL] | Activity (Rattus norvegicus [11]) [mg/dL] | Activity (Rattus norvegicus [12])
Clc1ccc(-c2nc3sc(-c4ccc5c(c4)OCO5)nn3c2/C=N/c2ccc(Br)cc2)cc1 | 29.3 | 1.63 | 3.15 | 53.82 | 58.8 | 103.54 | Active | 83.43 | 26.6 | 16.85 | 32.85 | –
O=C(N/N=C/c1c(-c2ccc(Cl)cc2)nc2sc(-c3ccc4c(c3)OCO4)nn12)c1ccccc1 | – | 1.97 | 3.6 | 59.12 | – | 107.87 | – | 80.67 | – | 16.34 | 29.93 | –
O=C(O)c1ccc(/N=C/c2c(-c3ccc(Cl)cc3)nc3sc(-c4ccc5c(c4)OCO5)nn23)cc1 | 26.8 | 1.43 | 2.76 | 49.94 | 48.3 | 96.12 | – | 76.89 | 29.5 | 15.85 | 34.78 | Active
NS(=O)(=O)c1ccc(/N=C/c2c(-c3ccc(Cl)cc3)nc3sc(-c4ccc5c(c4)OCO5)nn23)cc1 | 28.6 | 1.54 | 3 | 52.23 | 51.7 | 101.56 | – | 79.54 | 29.3 | 14.73 | 33.78 | Active
COc1ccc(/N=C/c2c(-c3ccccc3)nc3sc(-c4ccc5c(c4)OCO5)nn23)cc1 | – | 2.24 | 3.95 | 64.73 | – | 113.98 | – | 84.98 | – | 18.46 | 28.83 | –
Cc1cccc(/N=C/c2c(-c3ccc(Cl)cc3)nc3sc(-c4ccc5c(c4)OCO5)nn23)c1 | – | 2.23 | 4.04 | 62.83 | – | 113.72 | – | 86.23 | – | 19.93 | 28.12 | –
O=[N+]([O-])c1ccc(/N=C/c2c(-c3ccc(Cl)cc3)nc3sc(-c4ccc5c(c4)OCO5)nn23)cc1 | 28.3 | 1.84 | 3.34 | 58.24 | 49.9 | 105.56 | – | 82.56 | 28.8 | 18.13 | 31.54 | –
CC(C)OC(=O)C(C)(C)Oc1ccc(C(=O)c2ccc(Cl)cc2)cc1 [FENOFIBRATE] | 26.43 | 1.46 | 2.9 | 51.68 | 49.45 | 102.24 | – | 71.23 | 28.33 | 13.67 | 35.21 | –
C(=N\c1ccccc1)/c1c(-c2ccccc2)nc2sc(-c3ccc4c(c3)OCO4)nn12 | – | 2.62 | 4.7 | 65.85 | – | 118.23 | – | 89.12 | – | 21.54 | 25.12 | –
Cc1ccc(/N=C/c2c(-c3ccccc3)nc3sc(-c4ccc5c(c4)OCO5)nn23)cc1 | – | 2.84 | 4.89 | 66.32 | – | 114.36 | – | 88.43 | – | 22.83 | 23.34 | –
COc1ccc(/N=C/c2c(-c3ccc(Cl)cc3)nc3sc(-c4ccc5c(c4)OCO5)nn23)cc1 | – | 1.9 | 3.44 | 59.85 | – | 107.83 | – | 83.56 | – | 16.86 | 31.34 | –
Cc1ccc(/N=C/c2c(-c3ccc(Cl)cc3)nc3sc(-c4ccc5c(c4)OCO5)nn23)cc1 | – | 2.36 | 3.89 | 68.84 | – | 113.28 | – | 85.67 | – | 18.35 | 29.12 | –
Brc1ccc(/N=C/c2c(-c3ccccc3)nc3sc(-c4ccc5c(c4)OCO5)nn23)cc1 | – | 2.57 | 4.55 | 63.74 | – | 112.78 | – | 86.89 | – | 19.86 | 24.78 | –
Fc1ccc(/N=C/c2c(-c3ccc(Cl)cc3)nc3sc(-c4ccc5c(c4)OCO5)nn23)cc1Cl | 27.8 | 1.63 | 2.97 | 54.95 | 56.5 | 99.89 | – | 80.45 | 27.3 | 15.43 | 33.57 | Active

Source: ChEMBL document CHEMBL2429797, “2,5,6-trisubstituted imidazo[2,1-b][1,3,4]thiadiazoles: search for antihyperlipidemic agents” (Eur J Med Chem, 2013)
